Data from the EternaBench riboswitch data.

Tested on: MS2 coat protein
Test: apparent Kd, MS2 coat protein; higher = weaker binding; RNA-MaP array; theophylline 2 mM where present
In short: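 Two titrations, one without ligand and one with constant ligand, were run with SNAP-549-labelled MS2 coat protein from 0.7 or 1.5 nM, doubling to 3 µM. The targets were designs transcribed by stalled E. coli RNA polymerase on Illumina sequencing-chip clusters, in 100 mM Tris-HCl pH 7.5, 80 mM KCl, 4 mM MgCl2, BSA, DTT, yeast tRNA and Tween-20. The apparent Kd is the median of filtered per-cluster binding-curve fits, with green signal normalised to red-channel RNA signal and control-cluster median Fmax.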

[1] = designed as: ON switch for theophylline, no ligand
[2] = ligand present: theophylline, designed as: ON switch for theophylline
[3] = designed as: OFF switch for theophylline, no ligand
[4] = ligand present: theophylline, designed as: OFF switch for theophylline

Row | Sequence | apparent Kd [1] [nM] | apparent Kd [2] [nM] | apparent Kd [3] [nM] | apparent Kd [4] [nM]
1 | AACAUCUGGCGUGAUACCAGCCACAUGAGGAUCACCCAUGUCAACACUCGCAAUUGCGACGGCCCUUGGCAGCACGCAUCCUCAG | 64 | 12.1 | – | –
2 | AACAUGAGGAUUGAUACCAGUCCAUGAGGAUCACAUGAGGAUCACCCAUGUGGAACAUGAGGCCCUUGGCAGCAGUACAACAUGA | 15.6 | 11 | – | –
3 | AACCGAGGCUAUCCACAAAGAAAAUGUGAUACCAGAAUAAUUUUAUUCCCUUGGCAGCAUGACAUGAGGAUCACCCAUGUGUCUU | 32.3 | 35.6 | – | –
4 | AACCGAGGCUAUCCUCUCCGCCUAUGUGAUACCAGAAUAAUUUUAUUCCCUUGGCAGCAUGACAUGAGGAUCACCCAUGUCUCUU | 17.6 | 20.3 | – | –
5 | AAGGUGAUCCGUGAUACCAGCUCAACAUGAGGAUCACCCAUGUAACGGACGAAAGUCCGGAGCCCUUGGCAGCACGGUAAUAAUA | 11.2 | 11.4 | – | –
6 | ACAUGAGGAUCACCCAUGUAAAUCCUCGAUACCAGCCAAAGGAGAGGCCCUUGGCAGCGGAAAGGCCGGGUAUAAAUGUCCGGCC | 134 | 126 | – | –
7 | ACAUGAGGAUCACCCAUGUCAGGGCACGAUACCAGCUGAUCCGAUGGCCCUUGGCAGCGUGACGUGUGGUCAUGAGGAUCACCCG | 189 | 156 | – | –
8 | ACAUGAGGAUCACCCAUGUGCCGUCUUGAUACCAGACCCGAAGUAGUCCCUUGGCAGCAACUACGUGACGGUCGCGCAUGUGUAG | – | – | 19.8 | 28.7
9 | ACAUGAGGAUCACCCAUGUUCCUCAUUGAUACCAGUGAAUUUAGACGCCCUUGGCAGCGAGUUUUUGAAGAAGAAGUUUUUUUUU | – | – | 545 | 1080
10 | ACAUGAGGAUCACCCAUGUUCCUCAUUGAUACCAGUGAAUUUAGACGCCCUUGGCAGCGAGUUUUUUAAGAAGAAGUUUUUUUUU | – | – | 421 | 1110
11 | ACAUGAGGAUCACCCAUGUUCCUCGCCGAUACCAGUGAAGAAUUACGCCCUUGGCAGCGGAAUGAGUGUUUUGGAGAUGAGGUAC | – | – | 62.4 | 107
12 | ACAUGAGGAUCACCCAUGUUCCUCUUUGAUACCAGUGAGUUGUUUCGCCCUUGGCAGCGAGUUUUUUUUUUUUUGUUUUGUUUGG | – | – | 274 | 390
13 | ACAUGUCUUAUAGAUACCAGACAGGACAUGAGGAUCACCCAUGUAAUGUAUACAUGCAGAGUCCCUUGGCAGCUAAGGUCAUAGA | 77.6 | 66.3 | – | –
14 | ACCAUGUAAUCAGAUACCAGACAUCUUUUAAAUCAUAUUACAUGAGGAUCACCCAUGUUGGUCCCUUGGCAGCUGAAAUAUUUCA | 356 | 109 | – | –
15 | ACGACGCAUAGUGAUACCAGUAGAACAUGAGGAUCACCCAUGUCUGUGGCGCUCCGCCUCUGCCCUUGGCAGCACUAUGCGUCAG | 12.4 | 18.6 | – | –
16 | AGACAUGAGGAUCACCCAUGUAGCAUGGAUACCAGAUGUAGAUUAGUCCCUUGGCAGCUGUGGUAAAGUGAUGCAUUGCUCCUAG | – | – | 49.2 | 47.4
17 | AGACAUGAGGAUCACCCAUGUAGCAUGGAUACCAGAUGUAGAUUUAUCCCUUGGCAGCUGUGGUAAAGUGAUGCAUUGCUCCUAG | – | – | 37.8 | 42.2
18 | AGACAUGUAAGAUAAUUGACUUUUACAGAUACCAGACUGUCUAAUGUCCCUUGGCAGCUGCAUUACAUGAGGAUCACCCAUGUUA | – | – | 19.2 | 17.9
19 | AGCACAUGAGGAUCACCCAUGUGAGGUGAUACCAGUGAGAAGAAGCACCCUUGGCAGCACUUGGGUACAUGAGGAUCACCCAUGU | – | – | 58.9 | 169
20 | AGCGACAUGCAUGAUACCAGCUACAUGAGGAUCACCCAUGUACGUCAGUAAUGACUGUGUAGCCCUUGGCAGCAUAGAGCAUGUA | – | – | 17.5 | 44.5
21 | AGUAAUCUAACAGAUACCAGACGGUAUAUAACAUGAGGAUCACCCAUGUCUUGGGUGUACGUCCCUUGGCAGCUGAAAAUGAUAA | 567 | 383 | – | –
22 | AGUACACGAACUGAUACCAGCCGGACAUGAGGAUCACCCAUGUCCUACCUCUGUUCGGUUGGCCCUUGGCAGCAGUUCGUGUACA | 81.6 | 121 | – | –
23 | AUAUUAGACCUGGAUACCAGCGACAUGAGGAUCACCCAUGUAUGUGCAUCUGCCAUGAUAUGCCCUUGGCAGCCACCGAGGUCGU | – | – | 11.4 | 19.1
24 | AUUGCGAGUGAGUCGUGUAACGAUUCAGAUACCAGGCAUUUCGUUGUCCCUUGGCAGCUGUCUUACAUGAGGAUCACCCAUGUUA | – | – | 52.3 | 106
25 | CCCAACAGUGAUGCCGGUGUUGGUGGUGAUACCAGCGUCUUAUGGCGCCCUUGGCAGCACCAACAUGAGGAUCACCCAUGUGAAA | 55.2 | 409 | – | –
